One block for each molecule: values may come before it. The source made the active and inactive calls. The calls are words filed in the database; no cut-off is given here.
Legend:
[1] = test system: HEK293; experiment: Inhibition of wild type C-terminal halo-tagged S100A4-nanoluc-fused NMII interaction (unknown origin) expressed in HEK293 cells using nano-glo as substrate incubated for 24 hrs by Nano-bret assay; type: cell-based; settings: Homo sapiens
[2] = test system: HEK293; experiment: Inhibition of C-terminal halo-tagged S100A4 C81S mutant-nanoluc-fused NMII interaction (unknown origin) expressed in HEK293 cells using nano-glo as substrate incubated for 24 hrs by Nano-bret assay; type: cell-based; settings: Homo sapiens
Procedure, shortened: (§1)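 S100A4 wild-type or C81S construct co-expressed with NMII fusion in HEK293 cells, run in parallel. Inhibitors given at a single 30 μM for 24 h with HaloTag 618 ligand in phenol-red-free 4% serum medium. NanoGlo substrate added. Background-corrected 618/460 nm BRET ratio compared with DMSO-treated cells.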

[3] = target: Protein S100-A4 (Homo sapiens, UniProt P26447); experiment: Inhibition of S100A4 (unknown origin) in presence of GSH by HTRF analysis
[4] = test system: HEK293; experiment: Inhibition of C-terminal halo-tagged S100A4 C81S mutant-nanoluc-fused NMII interaction (unknown origin) expressed in HEK293 cells using nano-glo as substrate incubated for 24 hrs by Nano-bret assay relative to control; type: cell-based; settings: Homo sapiens, dose or concentration not given here; procedure, shortened: as §1
[5] = Inhibition of S100A4-NMII interaction (unknown origin) by HTRF analysis; set-up: species or system Homo sapiens
Procedure, shortened: (§2)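 TR-FRET peptide-displacement assays run in parallel: S100A4 with MPN (NMII-mimicking) peptide, and S100A11 with AnII-mimicking peptide, both with 1 mM calcium. IC50 fitted from percentage inhibition against solvent controls.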

[6] = test system: HeLa; experiment: Inhibition of cell migration in human HeLa cells assessed as reduction in wound healing at 8 uM incubated for 36 hrs by incucyte live-cell imager; type: functional, cell-based
Procedure, shortened: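 HeLa or A549 cells seeded in collagen-coated 96-well plates to near confluency. Monolayer scratched, then medium replaced with medium containing various inhibitor concentrations. Plates imaged every 2 h for 36 h in an Incucyte. Wound area measured with an image-analysis wound healing tool.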

[7] = species: Homo sapiens; experiment: Inhibition of S100A11-AN2 interaction (unknown origin) by HTRF analysis
Procedure, shortened: as §2, with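 “calcium. Duplicate dose-response in two independent experiments; top concentration 100 μM or 48.75 μM depending on series.” for “calcium.”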

[8] = Aqueous solubility of compound in PBS buffer at pH 7.4; type: physicochemical
Procedure, shortened: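 Aqueous solubility measured in PBS pH 7.4 by an outside contract laboratory.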

[9] = Permeability of compound in MDCK-MDR1 cells; type: ADME, cell-based, Canis lupus familiaris; settings: dog
Procedure, shortened: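 Permeability and P-gp efflux measured by transit across MDCK-MDR1 cell monolayers by an outside contract laboratory.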

Protein S100-A4, sequence (P26447 whole entry, the tested form may be a part): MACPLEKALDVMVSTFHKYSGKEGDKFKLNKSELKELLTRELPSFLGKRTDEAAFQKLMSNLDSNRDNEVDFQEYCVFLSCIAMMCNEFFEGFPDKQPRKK

inhibition [7]: inactive
IC50 [5]: < 1000 nM
Structure (SMILES): O=C1Nc2ccccc2C1NC(=O)[C@H]1C[C@H](c2ccccc2)CN1C(=O)CCl (some centres not stated)

inhibition [7]: inactive
IC50 [5]: < 1000 nM
Structure (SMILES): COc1cccc(N2CC(NC(=O)[C@H]3C[C@H](c4ccccc4)CN3C(=O)CCl)CC2=O)c1 (some centres not stated)

inhibition [7]: inactive
IC50 [5]: < 1000 nM
Structure (SMILES): N#CCc1ccc(NC(=O)[C@H]2C[C@H](c3ccccc3)CN2C(=O)CCl)cc1

More lines, now with the values behind:

Structure (SMILES): O=C(Nc1cccc(Cl)c1)[C@H]1C[C@H](c2ccccc2)CN1C(=O)CCl
inhibition [1]: Active
inhibition [2]: Active
IC50 [3]: 4620 nM
inhibition [4]: < 60%
IC50 [5]: 2900 nM
inhibition [6]: Active

Structure (SMILES): CN1CCCC(NC(=O)[C@H]2C[C@H](c3ccccc3)CN2C(=O)CCl)C1=O (some centres not stated)
inhibition [7]: inactive
IC50 [5]: < 1000 nM

Structure (SMILES): Cc1ccc(S(=O)(=O)/C=C/C#N)cc1
IC50 [3]: > 20000 nM

Structure (SMILES): O=C(NC1CCCc2ccccc21)[C@H]1C[C@H](c2ccccc2)CN1C(=O)CCl (some centres not stated)
inhibition [1]: Active
inhibition [2]: Active
inhibition [7]: inactive
inhibition [4]: < 60%
solubility [8]: soluble
inhibition [6]: Active
permeability [9]: Permeable
